Measurements taken from ChEMBL document CHEMBL4622968, “Discovery of [1,2,4]triazolo[4,3-a]pyridines as potent Smoothened inhibitors targeting the Hedgehog pathway with improved antitumor activity in vivo” (Bioorg Med Chem, 2020).

Assays:
Format in all cases: functional
MDA-MB-468 [1] = test: Induction of cell cycle arrest in human MDA-MB-468 cells assessed as cell accumulation at G2/M phase incubated for 48 hrs by propidium iodide staining-based flow cytometric analysis
Procedure, shortened: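 Cells were seeded at 1.2×10^5 per well and treated for 48 h (MDA-MB-468: 14, 28, 56 μM). Cells were fixed in 75% ethanol at −20 °C overnight, stained with PI and analysed by flow cytometry. Mean ± S.D. of three independent experiments versus DMSO.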

MDA-MB-468 [2] = test: Induction of apoptosis in human MDA-MB-468 cells assessed as early apoptotic cells at 14 uM incubated for 48 hrs by annexin-V-FITC staining based flow cytometric method (reference value: 2.00 %)
MDA-MB-468 [3] = test: Antitumour activity against human MDA-MB-468 cells xenografted in BALB/c mouse assessed as reduction in tumour volume at 80 mg/kg, ig measured every 2 days for 21 days relative to control; design: scale not given: the % may be the effect or the level left
Procedure, shortened: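 Female BALB/c nude mice, 6–8 weeks old, were given subcutaneous flank injections of 1.0×10^7 MDA-MB-468 cells in 0.2 ml PBS. At 100 mm³ tumours they were randomized, five per group. Daily gavage in saline with 0.1% Tween 80 at 80 or 100 mg/kg, or vehicle alone. Tumour volume measured every 2 days and body weight daily. Tumours excised and weighed at day 21.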

O=C(Nc1ccc(Cl)c(-c2nnc3c(Cl)cccn23)c1)c1ccc(Cl)nc1Cl was tested, and the Activity (MDA-MB-468 [1]) was “Dose-dependent effect”, the Activity (MDA-MB-468 [2]) was 8.63% and the Activity (MDA-MB-468 [3]) was 64.97%.
